Experimental data: ChEMBL document CHEMBL1131624, “Inhibitors of acyl-CoA:cholesterol O-acyltransferase. 2. Identification and structure-activity relationships of a novel series of N-alkyl-N-(heteroaryl-substituted benzyl)-N'-arylureas” (J Med Chem, 1998)
Active and inactive are the calls of the source. No cut-off for these calls is given here.

What was measured:
[1] = molecular target: O-acyltransferase (Oryctolagus cuniculus, UniProt G1SFD9); assay: In vitro inhibitory activity against Acyl coenzyme A:cholesterol acyltransferase (ACAT) in rabbit intestinal microsomes; set-up: species or system Intestine
Sequence of O-acyltransferase (G1SFD9 1-524): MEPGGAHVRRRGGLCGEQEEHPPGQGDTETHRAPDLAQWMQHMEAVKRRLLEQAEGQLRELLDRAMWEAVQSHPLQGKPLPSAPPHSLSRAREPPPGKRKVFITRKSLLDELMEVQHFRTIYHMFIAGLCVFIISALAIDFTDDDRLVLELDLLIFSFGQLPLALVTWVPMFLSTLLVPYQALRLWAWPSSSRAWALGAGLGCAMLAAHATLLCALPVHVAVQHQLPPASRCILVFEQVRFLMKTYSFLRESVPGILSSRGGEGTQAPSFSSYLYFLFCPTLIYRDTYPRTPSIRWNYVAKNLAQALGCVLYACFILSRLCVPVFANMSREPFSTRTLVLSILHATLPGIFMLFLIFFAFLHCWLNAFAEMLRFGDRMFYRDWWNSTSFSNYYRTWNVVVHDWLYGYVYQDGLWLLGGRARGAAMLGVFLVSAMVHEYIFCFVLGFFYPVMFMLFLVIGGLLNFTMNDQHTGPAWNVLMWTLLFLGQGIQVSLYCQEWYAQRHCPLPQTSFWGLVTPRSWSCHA
How it was run: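 Enzyme source was mucosal microsomes from small intestine of cholesterol-fed rabbits, incubated with [1-¹⁴C]oleoyl-CoA (Heider method, minor modifications).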

[2] = molecular target: T1, Sterol O-acyltransferase, Soat (Rattus norvegicus) (UniProt Q7TQM4+O70536); assay: Effective dose to reduce plasma total cholesterol level by 50% of the control value in cholesterol fed rats; type: functional
How it was run: (§1)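 Cholesterol-fed rats given compound orally as a dietary admixture in a cholesterol-enriched diet. Plasma total cholesterol compared with control and reported as percent reduction at the dose, or as ED50, the dose reducing plasma total cholesterol by 50% of the control value.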

[3] = species on record: Rattus norvegicus; assay: Effective dose to reduce plasma total cholesterol level by 50% of the control value in cholesterol fed rats; Inactive; type: functional, organism-based; how it was run: as §1
[4] = molecular target: T1, Sterol O-acyltransferase, Soat (Rattus norvegicus); assay: Percentage reduction in total cholesterol level at <1 mg/kg; type: functional, organism-based; how it was run: as §1
[5] = molecular target: T1, Sterol O-acyltransferase, Soat (Rattus norvegicus); assay: Percentage reduction in total cholesterol level at >1 mg/kg; type: functional, organism-based; how it was run: as §1
[6] = test system: Rattus norvegicus; assay: Compound was evaluated for percent reduction in total cholesterol level at <0.32 mg/kg; type: functional; how it was run: as §1
[7] = test system: Rattus norvegicus; assay: Compound was evaluated for percent reduction in total cholesterol level at >0.1 mg/kg; type: functional; how it was run: as §1
[8] = species on record: Mus musculus; assay: Compound tested for inhibitory activity of foam cell formation in mouse peritoneal macrophages; type: functional
How it was run: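 Mouse peritoneal macrophages from nonstimulated mice, lavaged with PBS, plated 2 × 10⁶ cells/mL, adhered 2 h, then 18 h in 10% FBS-DMEM. Incubated 4 h at 37 °C with 0.2 mmol/L [1-¹⁴C]oleate–BSA, 30 µg/mL acetylated human LDL and compound (0.1% DMSO). Lipids extracted, TLC-separated, and cholesteryl [¹⁴C]oleate counted. Cell protein also measured. IC50 in nM.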

[9] = test system: Rattus norvegicus; assay: Compound was evaluated for percent reduction in total cholesterol level at >1 mg/kg; Inactive; type: functional, organism-based; how it was run: as §1

Row | Structure (SMILES) | IC50 [1] | ED50 [2] | other results
1 | Cc1cc(C)c(NC(=O)N(Cc2ccc(-c3cccnc3)cc2)C2CCCCCC2)c(C)c1 | 130 nM | 0.58 mg/kg | 
2 | Cc1cc(C)c(NC(=O)N(Cc2cccc(-c3cnn(C)c3)c2)C2CCCCCC2)c(C)c1 | 44 nM | < 1 mg/kg | Reduction [4]: 74%
3 | Cc1cc(C)c(NC(=O)N(Cc2cccc(-c3cn[nH]c3)c2)C2CCCCCC2)c(C)c1 | 38 nM | 0.19 mg/kg | 
4 | Cc1cc(C)c(NC(=O)N(Cc2ccc(-n3cccc3)cc2)C2CCCCCC2)c(C)c1 | 28 nM | < 1 mg/kg | Reduction [4]: 51%
5 | Cc1cc(C)c(NC(=O)N(Cc2cc(-c3ccccc3)[nH]n2)C2CCCCCC2)c(C)c1 | 520 nM |  | 
6 | Cc1cc(C)c(NC(=O)N(Cc2ccc(-c3ccsc3)cc2)C2CCCCCC2)c(C)c1 | 19 nM | 0.51 mg/kg | 
7 | Cc1cc(C)c(NC(=O)N(Cc2cccc(-c3nnn(C)n3)c2)C2CCCCCC2)c(C)c1 | 100 nM | < 1 mg/kg | Reduction [4]: 84%
8 | CN(C)c1ccc(CN(Cc2cccc(-c3cc[nH]n3)c2)C(=O)Nc2c(F)cc(F)cc2F)cc1 | 12 nM | < 0.32 mg/kg | Reduction [6]: 68%
9 | CSc1cc(C)nc(SC)c1NC(=O)N(Cc1ccccc1)Cc1cccc(-c2cnn(C)c2)c1 |  | > 0.1 mg/kg | Reduction [7]: 43%
10 | CC(C)c1cccc(C(C)C)c1OC(=O)NS(=O)(=O)Oc1c(C(C)C)cccc1C(C)C | 4000 nM | 0.61 mg/kg | IC50 [8]: 55000 nM
11 | COc1ccc(CN(Cc2cccc(-c3cc[nH]n3)c2)C(=O)Nc2c(SC)cc(C)nc2SC)cc1 | 200 nM | < 0.1 mg/kg | 
12 | Cc1cc(C)c(NC(=O)N(Cc2ccc(-n3nccn3)cc2)C2CCCCCC2)c(C)c1 | 130 nM | > 1 mg/kg | Reduction [5]: 11%
13 | CCCCCCCN(Cc1ccc(CC(C)(C)C)cc1)C(=O)Nc1ccc(F)cc1F |  | 5 mg/kg | 
14 | Cc1cc(C)c(NC(=O)N(Cc2cccc(-c3ccnn3C)c2)C2CCCCCC2)c(C)c1 | 35 nM | > 1 mg/kg | Reduction [5]: 34%
15 | O=C(Nc1c(F)cc(F)cc1F)N(Cc1ccc(-n2cccc2)cc1)C1CCCCCC1 | 27 nM | > 1 mg/kg | Reduction [5]: 21%
16 | Cc1cc(C)c(NC(=O)N(Cc2cccc(-c3csc(C)n3)c2)C2CCCCCC2)c(C)c1 | 180 nM |  | 

Row | Structure (SMILES) | IC50 [1] | ED50 [2] | other results
17 | COc1ccccc1CN(Cc1cccc(-c2cc[nH]n2)c1)C(=O)Nc1c(SC)cc(C)nc1SC |  | > 0.1 mg/kg | ED50 [3]: inactive
18 | CSc1cc(C)nc(SC)c1NC(=O)N(Cc1ccc(-c2cc[nH]n2)cc1)C1CCCCCC1 | 100 nM | < 0.32 mg/kg | Reduction [6]: 77%
19 | Cc1cc(C)c(NC(=O)N(Cc2ccc(-n3ccnc3)cc2)C2CCCCCC2)c(C)c1 | 47 nM | > 1 mg/kg | Reduction [5]: 26%
20 | Cc1cc(C)c(NC(=O)N(Cc2cccc(-c3cc[nH]n3)c2)C2CCCCC2)c(C)c1 | 39 nM | 0.12 mg/kg | 
21 | Cc1cc(C)c(NC(=O)N(Cc2ccc(-c3ccccc3)o2)C2CCCCCC2)c(C)c1 | 44 nM | < 1 mg/kg | Reduction [4]: 68%
22 | Cc1cc(C)c(NC(=O)N(Cc2ccc(-c3cn[nH]c3)cc2)C2CCCCCC2)c(C)c1 | 270 nM | > 1 mg/kg | Reduction [5]: 8%
23 | CSc1cc(C)nc(SC)c1NC(=O)N(Cc1cccc(-c2cnn(C)c2)c1)C1CCCCCC1 |  | > 0.1 mg/kg | Reduction [7]: 44%
24 | Cc1cc(C)c(NC(=O)N(Cc2ccc(-c3cccs3)cc2)C2CCCCCC2)c(C)c1 | 22 nM | 0.28 mg/kg | 
25 | Cc1cc(C)c(NC(=O)N(Cc2ccc(-c3n[nH]c(C)n3)cc2)C2CCCCCC2)c(C)c1 | 120 nM | > 1 mg/kg | Reduction [5]: 17%
26 | Cc1cc(C)c(NC(=O)N(Cc2cccc(-c3nn[nH]n3)c2)C2CCCCCC2)c(C)c1 | > 1000 nM |  | 
27 | CSc1cc(C)nc(SC)c1NC(=O)N(CCc1ccccc1)Cc1cccc(-c2cc[nH]n2)c1 |  | > 0.1 mg/kg | ED50 [3]: inactive
28 | CSc1cc(C)nc(SC)c1NC(=O)N(Cc1ccccc1)Cc1cccc(-c2ccnn2C)c1 | 28 nM | < 1 mg/kg | Reduction [4]: 88%
29 | Cc1cc(C)c(NC(=O)N(Cc2ccc(-n3ccnn3)cc2)C2CCCCCC2)c(C)c1 | 42 nM | > 1 mg/kg | Reduction [5]: 19%
30 | Cc1cc(C)c(NC(=O)N(Cc2ccc(-c3cnn(C)c3)cc2)C2CCCCCC2)c(C)c1 | 47 nM | 0.31 mg/kg | 
31 | O=C(Nc1c(F)cc(F)cc1F)N(Cc1ccc(-c2ccccn2)cc1)C1CCCCCC1 | 25 nM | > 1 mg/kg | Reduction [5]: 30%

Now from value to compound, other results behind:

Row | IC50 [1] | ED50 [2] | Structure (SMILES) | other results
32 | 72 nM | < 0.1 mg/kg | CSc1cc(C)nc(SC)c1NC(=O)N(Cc1ccc(N(C)C)cc1)Cc1cccc(-c2cc[nH]n2)c1 | 
33 |  | > 0.1 mg/kg | CSc1cc(C)nc(SC)c1NC(=O)N(Cc1ccc(-c2cnn(C)c2)cc1)C1CCCCCC1 | ED50 [3]: inactive
34 | 36 nM | < 1 mg/kg | Cc1cc(C)c(NC(=O)N(Cc2cc(-c3ccccc3)cs2)C2CCCCCC2)c(C)c1 | Reduction [4]: 69%
35 | 30 nM | 0.034 mg/kg | CSc1cc(C)nc(SC)c1NC(=O)N(Cc1ccc(Oc2ccc(F)cc2)cc1)C1CCCCCC1 | 
36 | 20 nM | 0.17 mg/kg | Cc1cc(C)c(NC(=O)N(Cc2cccc(-n3cccc3)c2)C2CCCCCC2)c(C)c1 | 
37 | 22 nM | < 1 mg/kg | Cc1cc(C)c(NC(=O)N(Cc2cccc(-c3cc[nH]n3)c2)C2CCCC2)c(C)c1 | Reduction [4]: 76%
38 | 14 nM | 0.096 mg/kg | O=C(Nc1c(F)cc(F)cc1F)N(Cc1ccccc1)Cc1cccc(-c2cc[nH]n2)c1 | 
39 |  | > 1 mg/kg | Cc1cc(C)c(NC(=O)N(Cc2cccc(-c3nnnn3C)c2)C2CCCCCC2)c(C)c1 | Reduction [5]: 26%
40 | 42 nM | < 1 mg/kg | Cc1cc(C)c(NC(=O)N(Cc2cccc(-c3ccn(C)n3)c2)C2CCCCCC2)c(C)c1 | Reduction [4]: 78%
41 | 99 nM | 0.046 mg/kg | CSc1cc(C)nc(SC)c1NC(=O)N(Cc1ccccc1)Cc1cccc(-c2cc[nH]n2)c1 | 
42 |  | < 0.32 mg/kg | O=C(Nc1c(F)cc(F)cc1F)N(Cc1ccc(F)cc1)Cc1cccc(-c2cc[nH]n2)c1 | Reduction [6]: 64%
43 | 61 nM | > 1 mg/kg | Cc1cc(C)c(NC(=O)N(Cc2cc(-c3ccccc3)on2)C2CCCCCC2)c(C)c1 | Reduction [5]: 28%
44 | 26 nM | > 1 mg/kg | Cc1cc(C)c(NC(=O)N(Cc2ccc(-n3cncn3)cc2)C2CCCCCC2)c(C)c1 | Reduction [5]: 19%
45 | 65 nM | 0.097 mg/kg | Cc1cc(C)c(NC(=O)N(Cc2cccc(-c3cc[nH]n3)c2)C2CCCCCC2)c(C)c1 | IC50 [8]: 460 nM
46 | 33 nM | > 1 mg/kg | Cc1cc(C)c(NC(=O)N(Cc2ccc(-c3ccccn3)cc2)C2CCCCCC2)c(C)c1 | Reduction [5]: 46%
47 | 200 nM | > 1 mg/kg | Cc1cc(C)c(NC(=O)N(Cc2ccc(-c3cnco3)cc2)C2CCCCCC2)c(C)c1 | Reduction [5]: 13%

Row | IC50 [1] | ED50 [2] | Structure (SMILES) | other results
48 | 250 nM | < 0.1 mg/kg | CSc1cc(C)nc(SC)c1NC(=O)N(Cc1ccc(F)cc1)Cc1cccc(-c2cc[nH]n2)c1 | 
49 | 21 nM | > 1 mg/kg | Cc1cc(C)c(NC(=O)N(Cc2ccccc2)Cc2cccc(-c3cc[nH]n3)c2)c(C)c1 | Reduction [5]: 36%
50 | 57 nM | > 1 mg/kg | Cc1cc(C)c(NC(=O)N(Cc2ccc(N3CCN(C)CC3)cc2)C2CCCCCC2)c(C)c1 | Reduction [5]: 23%
51 | 73 nM | < 1 mg/kg | CSc1cc(C)nc(SC)c1NC(=O)N(Cc1ccccc1)Cc1cccc(-c2ccn(C)n2)c1 | Reduction [4]: 77%
52 | 46 nM | < 1 mg/kg | Cc1cc(C)c(NC(=O)N(Cc2ccc(-c3ccccc3)s2)C2CCCCCC2)c(C)c1 | Reduction [4]: 60%
53 | 55 nM | < 0.32 mg/kg | CSc1cc(C)nc(SC)c1NC(=O)N(Cc1ccccc1)Cc1ccc(-c2cc[nH]n2)cc1 | Reduction [6]: 58%
54 | 23 nM | > 1 mg/kg | O=C(Nc1c(F)cc(F)cc1F)N(Cc1ccc(-c2ccsc2)cc1)C1CCCCCC1 | Reduction [9]: inactive
55 | 70 nM | > 1 mg/kg | Cc1cc(C)c(NC(=O)N(Cc2ccc(-n3cccn3)cc2)C2CCCCCC2)c(C)c1 | Reduction [9]: inactive
56 | 24 nM | < 1 mg/kg | Cc1cc(C)c(NC(=O)N(Cc2ccc(-c3ccnn3C)cc2)C2CCCCCC2)c(C)c1 | Reduction [4]: 64%
57 |  | > 0.1 mg/kg | CSc1cc(C)nc(SC)c1NC(=O)N(Cc1ccccc1)Cc1ccc(-c2cnn(C)c2)cc1 | Reduction [7]: 29%
58 | 18 nM | > 1 mg/kg | O=C(Nc1c(F)cc(F)cc1F)N(Cc1ccc(-c2cccs2)cc1)C1CCCCCC1 | Reduction [5]: 33%
59 | 27 nM | < 0.32 mg/kg | CSc1cc(C)nc(SC)c1NC(=O)N(Cc1ccccc1)Cc1ccc(-c2ccnn2C)cc1 | Reduction [6]: 86%
60 |  | < 1 mg/kg | Cc1cc(C)c(NC(=O)N(Cc2cccc(-c3c[nH]cn3)c2)C2CCCCCC2)c(C)c1 | Reduction [4]: 84%
61 |  | > 0.1 mg/kg | COc1cccc(CN(Cc2cccc(-c3cc[nH]n3)c2)C(=O)Nc2c(SC)cc(C)nc2SC)c1 | Reduction [7]: 13%
62 | 52 nM | > 1 mg/kg | Cc1cc(C)c(NC(=O)N(Cc2ccc(-c3cc[nH]n3)cc2)C2CCCCCC2)c(C)c1 | Reduction [5]: 17%
63 | 260 nM |  | Cc1cc(C)c(NC(=O)N(Cc2ccc(-c3ccccc3)nc2)C2CCCCCC2)c(C)c1 | 
